Assay results reported in ChEMBL document CHEMBL3627653, “Synthesis and biological evaluation of spiro[cyclopropane-1,3'-indolin]-2'-ones as potential anticancer agents” (Bioorg Med Chem Lett, 2015).
pIC50: −log10 of the molar value. Calls of active or inactive are those of the source. The calls are words filed in the database; no cut-off is given here.

Experiments:
A549 = assay: Anticancer activity against human A549 cells assessed as reduction in cell viability incubated for 48 hrs by MTT assay; format: functional, cell-based; details: A549, 48 h
DU-145 [1] = assay: Induction of apoptosis in human DU145 cells assessed as necrotic cells level at 1.5 uM incubated for 48 hrs by Annexin V-FITC and propidium iodide staining based flow cytometry (reference value: 3.56%); format: functional
DU-145 [2] = assay: Reduction in mitochondrial membrane potential in human DU145 cells assessed as cell level at Q1-lower right quadrant at 3 uM incubated for 48 hrs by JC1 dye staining based flow cytometry (reference value: 3.1%); format: functional; set-up: scale not given: the % may be the effect or the level left
Method in brief: (§1)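 After 48 h exposure at 1.5 or 3 μM, DU-145 cells were stained with JC-1 to track loss of mitochondrial membrane potential (ΔΨm) and read on a FACScan flow cytometer. Untreated control and nocodazole (1.5 μM) were run alongside.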

DU-145 [3] = assay: Reduction in mitochondrial membrane potential in human DU145 cells assessed as cell level at Q1-upper left quadrant at 1.5 uM incubated for 48 hrs by JC1 dye staining based flow cytometry (reference value: 1.6%); format: functional; set-up: scale not given: the % may be the effect or the level left; method in brief: as §1
DU-145 [4] = assay: Induction of cell cycle arrest in human DU145 cells assessed as accumulation at subG1 phase at 3 uM incubated for 48 hrs by propidium iodide staining based flow cytometry (reference value: 9.12%); format: functional
DU-145 [5] = assay: Induction of apoptosis in human DU145 cells assessed as increase in caspase-3 levels level at 1.5 and 3 uM incubated for 48 hrs by ELISA method; format: functional
Method in brief: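 Caspase-3 levels measured in DU-145 cells after 48 h treatment at 1.5 and 3 μM and expressed relative to untreated control. Data are mean ± SD of two experiments each run in triplicate; significance set at P < 0.005 versus control.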

DU-145 [6] = assay: Reduction in mitochondrial membrane potential in human DU145 cells assessed as cell level at Q1-lower right quadrant at 1.5 uM incubated for 48 hrs by JC1 dye staining based flow cytometry (reference value: 3.1%); format: functional; set-up: scale not given: the % may be the effect or the level left; method in brief: as §1
DU-145 [7] = assay: Induction of apoptosis in human DU145 cells assessed as viable cells level at 1.5 uM incubated for 48 hrs by Annexin V-FITC and propidium iodide staining based flow cytometry (reference value: 87.88%); format: functional
DU-145 [8] = assay: Induction of cell cycle arrest in human DU145 cells assessed as accumulation at G0/G1 phase at 3 uM incubated for 48 hrs by propidium iodide staining based flow cytometry (reference value: 79.81%); format: functional
DU-145 [9] = assay: Induction of apoptosis in human DU145 cells assessed as early apoptotic cells level at 1.5 uM incubated for 48 hrs by Annexin V-FITC and propidium iodide staining based flow cytometry (reference value: 4.73%); format: functional
DU-145 [10] = assay: Reduction in mitochondrial membrane potential in human DU145 cells assessed as cell level at Q1-lower left quadrant at 3 uM incubated for 48 hrs by JC1 dye staining based flow cytometry (reference value: 0.1%); format: functional; set-up: scale not given: the % may be the effect or the level left; method in brief: as §1
DU-145 [11] = assay: Induction of apoptosis in human DU145 cells assessed as late apoptotic cells level at 1.5 uM incubated for 48 hrs by Annexin V-FITC and propidium iodide staining based flow cytometry (reference value: 3.83%); format: functional
DU-145 [12] = assay: Reduction in mitochondrial membrane potential in human DU145 cells assessed as cell level at Q1-lower left quadrant at 1.5 uM incubated for 48 hrs by JC1 dye staining based flow cytometry (reference value: 0.1%); format: functional; set-up: scale not given: the % may be the effect or the level left; method in brief: as §1
HEK293 = assay: Cytotoxic activity against human HEK293 cells assessed as reduction in cell viability incubated for 48 hrs by MTT assay; format: cell-based; details: HEK293, 48 h
DU-145 [13] = assay: Reduction in mitochondrial membrane potential in human DU145 cells at 3 uM incubated for 48 hrs by JC1 dye staining based flow cytometry; format: functional, cell-based; method in brief: as §1
DU-145 [14] = assay: Induction of cell cycle arrest in human DU145 cells assessed as accumulation at G2/M phase at 3 uM incubated for 48 hrs by propidium iodide staining based flow cytometry (reference value: 6.51%); format: functional
DU-145 [15] = assay: Reduction in mitochondrial membrane potential in human DU145 cells assessed as cell level at Q1-upper left quadrant at 3 uM incubated for 48 hrs by JC1 dye staining based flow cytometry (reference value: 1.6%); format: functional; set-up: scale not given: the % may be the effect or the level left; method in brief: as §1
MCF7 = assay: Anticancer activity against human MCF7 cells assessed as reduction in cell viability incubated for 48 hrs by MTT assay; format: functional, cell-based; details: MCF7, 48 h
DU-145 [16] = assay: Induction of apoptosis in human DU145 cells assessed as necrotic cells level at 3 uM incubated for 48 hrs by Annexin V-FITC and propidium iodide staining based flow cytometry (reference value: 3.56%); format: functional
DU-145 [17] = assay: Anticancer activity against human DU145 cells; format: functional, cell-based
DU-145 [18] = assay: Induction of cell cycle arrest in human DU145 cells assessed as accumulation at G2/M phase at 1.5 uM incubated for 48 hrs by propidium iodide staining based flow cytometry (reference value: 6.51%); format: functional
DU-145 [19] = assay: Induction of apoptosis in human DU145 cells assessed as early apoptotic cells level at 3 uM incubated for 48 hrs by Annexin V-FITC and propidium iodide staining based flow cytometry (reference value: 4.73%); format: functional
DU-145 [20] = assay: Induction of cell cycle arrest in human DU145 cells assessed as accumulation at S phase at 1.5 uM incubated for 48 hrs by propidium iodide staining based flow cytometry (reference value: 1.74%); format: functional
DU-145 [21] = assay: Induction of apoptosis in human DU145 cells assessed as late apoptotic cells level at 3 uM incubated for 48 hrs by Annexin V-FITC and propidium iodide staining based flow cytometry (reference value: 3.83%); format: functional
DU-145 [22] = assay: Reduction in mitochondrial membrane potential in human DU145 cells assessed as cell level at Q1-upper right quadrant at 1.5 uM incubated for 48 hrs by JC1 dye staining based flow cytometry (reference value: 95.1%); format: functional; set-up: scale not given: the % may be the effect or the level left; method in brief: as §1
HT-29 = assay: Anticancer activity against human HT-29 cells assessed as reduction in cell viability incubated for 48 hrs by MTT assay; format: functional, cell-based; details: HT-29, 48 h
HeLa = assay: Anticancer activity against human HeLa cells assessed as reduction in cell viability incubated for 48 hrs by MTT assay; format: functional, cell-based
DU-145 [23] = assay: Induction of apoptosis in human DU145 cells assessed as viable cells level at 3 uM incubated for 48 hrs by Annexin V-FITC and propidium iodide staining based flow cytometry (reference value: 87.88%); format: functional
DU-145 [24] = assay: Anticancer activity against human DU145 cells assessed as reduction in cell viability incubated for 48 hrs by MTT assay; format: functional, cell-based; details: DU-145, 48 h
DU-145 [25] = assay: Induction of cell cycle arrest in human DU145 cells assessed as accumulation at S phase at 3 uM incubated for 48 hrs by propidium iodide staining based flow cytometry (reference value: 1.74%); format: functional
DU-145 [26] = assay: Induction of cell cycle arrest in human DU145 cells assessed as accumulation at subG1 phase at 1.5 uM incubated for 48 hrs by propidium iodide staining based flow cytometry (reference value: 9.12%); format: functional
DU-145 [27] = assay: Reduction in mitochondrial membrane potential in human DU145 cells at 1.5 uM incubated for 48 hrs by JC1 dye staining based flow cytometry; format: functional, cell-based; method in brief: as §1
DU-145 [28] = assay: Induction of cell cycle arrest in human DU145 cells assessed as accumulation at G0/G1 phase at 1.5 uM incubated for 48 hrs by propidium iodide staining based flow cytometry (reference value: 79.81%); format: functional
DU-145 [29] = assay: Reduction in mitochondrial membrane potential in human DU145 cells assessed as cell level at Q1-upper right quadrant at 3 uM incubated for 48 hrs by JC1 dye staining based flow cytometry (reference value: 95.1%); format: functional; set-up: scale not given: the % may be the effect or the level left; method in brief: as §1

## CCOC(=O)[C@H]1[C@H](C(=O)c2ccccc2)C12C(=O)Nc1ccccc12 (relative stereo)
A549
  pIC50: 5.29
DU-145 [1]
  Activity: 0.62%
DU-145 [2]
  Activity: 11.1%
DU-145 [3]
  Activity: 2.9%
DU-145 [4]
  Activity: 84.93%
DU-145 [5]
  fold change (FC): 2
DU-145 [6]
  Activity: 6.6%
DU-145 [7]
  Activity: 4.19%
DU-145 [8]
  Activity: 4.03%
DU-145 [9]
  Activity: 56.01%
DU-145 [10]
  Activity: 1.6%
DU-145 [11]
  Activity: 78.52%
DU-145 [12]
  Activity: 0.8%
HEK293
  pIC50: 4.19
DU-145 [13]
  Activity: Active
DU-145 [14]
  Activity: 8.93%
DU-145 [15]
  Activity: 2.2%
MCF7
  pIC50: 5.40
DU-145 [16]
  Activity: 10.74%
DU-145 [17]
  pIC50: 5.68
DU-145 [18]
  Activity: 2.27%
DU-145 [19]
  Activity: 22.15%
DU-145 [20]
  Activity: 16.58%
DU-145 [21]
  Activity: 10.12%
DU-145 [22]
  Activity: 89.7%
HT-29
  pIC50: 5.41
HeLa
  pIC50: 5.12
DU-145 [23]
  Activity: 17.66%
DU-145 [24]
  pIC50: 5.68
DU-145 [25]
  Activity: 70.57%
DU-145 [26]
  Activity: 7.77%
DU-145 [27]
  Activity: Active
DU-145 [28]
  Activity: 2.11%
DU-145 [29]
  Activity: 85.1%
